Assays:
Assay type in all cases: toxicity, cell-based
Fibroblast [1] = assay: Incucyte cell viability with human fibroblast; conditions: 10 µM, compound concentration 10 uM; further: filed as whole numbers so only -1 and 0 and 1 occur
U2OS = assay: Incucyte cell viability with U2OS; conditions: human, 10 µM, compound concentration 10 uM; further: filed as whole numbers so only -1 and 0 and 1 occur
Fibroblast [2] = assay: Multiplex assay against human fibroblast
In short: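 Live cells carried four stains from seeding: Hoechst33342, BioTracker Green Microtubule Cytoskeleton Dye, MitoTracker Red and Annexin V Alexa Fluor 680. They were imaged on a CQ1 microscope at 37°C and 5% CO2 after compound addition. Using CellPathfinder machine-learning gating, cells were split into Hoechst high-intensity objects or normal cells, normal cells into healthy, pyknosed or fragmented nuclei, and pyknosed cells into mitotic or apoptotic; tubulin, mitochondrial-mass and membrane-permeability phenotypes are per cents of healthy-nucleus cells.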

[3] = 0 h, replicate number 1, timepoint 0 hours
[4] = 6 h, replicate number 2, timepoint 6 hours
[5] = 12 h, replicate number 1, timepoint 12 hours
[6] = 18 h, replicate number 1, timepoint 18 hours
[7] = 24 h, replicate number 1, timepoint 24 hours
[8] = 12 h, 1 µM, compound concentration 1 uM, replicate 1
[9] = 12 h, 1 µM, compound concentration 1 uM, replicate 2
[10] = 12 h, 10 µM, compound concentration 10 uM, replicate 1
[11] = 12 h, 10 µM, compound concentration 10 uM, replicate 2
[12] = 24 h, 1 µM, compound concentration 1 uM, replicate 1
[13] = 24 h, 1 µM, compound concentration 1 uM, replicate 2
[14] = 24 h, 10 µM, compound concentration 10 uM, replicate 1
[15] = 24 h, 10 µM, compound concentration 10 uM, replicate 2
[16] = 48 h, 1 µM, compound concentration 1 uM, replicate 1
[17] = 48 h, 1 µM, compound concentration 1 uM, replicate 2
[18] = 48 h, 10 µM, compound concentration 10 uM, replicate 1
[19] = 48 h, 10 µM, compound concentration 10 uM, replicate 2

CC(C)N1CCC(C)(C)c2cc(C#Cc3ccc(C(=O)O)cc3)ccc21
Growth Rate (Fibroblast [1]; [3]): 0
Growth Rate (Fibroblast [1]; [4]): 0
Growth Rate (Fibroblast [1]; [5]): 0
Growth Rate (Fibroblast [1]; 12 h, replicate number 2, timepoint 12 hours): 1
Growth Rate (Fibroblast [1]; [6]): 0
Growth Rate (Fibroblast [1]; [7]): 0
Growth Rate (U2OS; [3]): 0
Growth Rate (U2OS; [4]): 0
Growth Rate (U2OS; [5]): 1
Growth Rate (U2OS; [6]): 1
Growth Rate (U2OS; [7]): 1
Population Apoptotic (%) (Fibroblast [2]; [8]): 89%
Population Fragmented Nuclei (%) (Fibroblast [2]; [8]): 42%
Population Healthy Nuclei (%) (Fibroblast [2]; [8]): 41%
Population Hoechst High Intensity Objects (%) (Fibroblast [2]; [8]): 41%
Population Membrane Permeable-Phenotype (%) (Fibroblast [2]; [8]): 30%
Population Mitochondria Different-Phenotype (%) (Fibroblast [2]; [8]): 6%
Population Mitotic Cells (%) (Fibroblast [2]; [8]): 10%
Population Normal (%) (Fibroblast [2]; [8]): 58%
Population Pyknosed Nuclei (%) (Fibroblast [2]; [8]): 15%
Population Tubulin-Different-Phenotype (%) (Fibroblast [2]; [8]): 46%
Total Cell Count (Fibroblast [2]; [8]): 207
Population Apoptotic (%) (Fibroblast [2]; [9]): 20%
Population Fragmented Nuclei (%) (Fibroblast [2]; [9]): 16%
Population Healthy Nuclei (%) (Fibroblast [2]; [9]): 75%
Population Hoechst High Intensity Objects (%) (Fibroblast [2]; [9]): 13%
Population Membrane Permeable-Phenotype (%) (Fibroblast [2]; [9]): 6%
Population Mitochondria Different-Phenotype (%) (Fibroblast [2]; [9]): 15%
Population Mitotic Cells (%) (Fibroblast [2]; [9]): 80%
Population Normal (%) (Fibroblast [2]; [9]): 86%
Population Pyknosed Nuclei (%) (Fibroblast [2]; [9]): 8%
Population Tubulin-Different-Phenotype (%) (Fibroblast [2]; [9]): 20%
Total Cell Count (Fibroblast [2]; [9]): 69
Population Apoptotic (%) (Fibroblast [2]; [10]): 75%
Population Fragmented Nuclei (%) (Fibroblast [2]; [10]): 89%
Population Healthy Nuclei (%) (Fibroblast [2]; [10]): 6%
Population Hoechst High Intensity Objects (%) (Fibroblast [2]; [10]): 76%
Population Membrane Permeable-Phenotype (%) (Fibroblast [2]; [10]): 14%
Population Mitochondria Different-Phenotype (%) (Fibroblast [2]; [10]): 0%
Population Mitotic Cells (%) (Fibroblast [2]; [10]): 25%
Population Normal (%) (Fibroblast [2]; [10]): 23%
Population Pyknosed Nuclei (%) (Fibroblast [2]; [10]): 3%
Population Tubulin-Different-Phenotype (%) (Fibroblast [2]; [10]): 7%
Total Cell Count (Fibroblast [2]; [10]): 898
Population Apoptotic (%) (Fibroblast [2]; [11]): 0%
Population Fragmented Nuclei (%) (Fibroblast [2]; [11]): 55%
Population Healthy Nuclei (%) (Fibroblast [2]; [11]): 44%
Population Hoechst High Intensity Objects (%) (Fibroblast [2]; [11]): 71%
Population Membrane Permeable-Phenotype (%) (Fibroblast [2]; [11]): 4%
Population Mitochondria Different-Phenotype (%) (Fibroblast [2]; [11]): 14%
Population Mitotic Cells (%) (Fibroblast [2]; [11]): 0%
Population Normal (%) (Fibroblast [2]; [11]): 28%
Population Pyknosed Nuclei (%) (Fibroblast [2]; [11]): 0%
Population Tubulin-Different-Phenotype (%) (Fibroblast [2]; [11]): 28%
Total Cell Count (Fibroblast [2]; [11]): 327
Population Apoptotic (%) (Fibroblast [2]; [12]): 85%
Population Fragmented Nuclei (%) (Fibroblast [2]; [12]): 39%
Population Healthy Nuclei (%) (Fibroblast [2]; [12]): 48%
Population Hoechst High Intensity Objects (%) (Fibroblast [2]; [12]): 41%
Population Membrane Permeable-Phenotype (%) (Fibroblast [2]; [12]): 29%
Population Mitochondria Different-Phenotype (%) (Fibroblast [2]; [12]): 1%
Population Mitotic Cells (%) (Fibroblast [2]; [12]): 14%
Population Normal (%) (Fibroblast [2]; [12]): 58%
Population Pyknosed Nuclei (%) (Fibroblast [2]; [12]): 11%
Population Tubulin-Different-Phenotype (%) (Fibroblast [2]; [12]): 38%
Total Cell Count (Fibroblast [2]; [12]): 202
Population Apoptotic (%) (Fibroblast [2]; [13]): 50%
Population Fragmented Nuclei (%) (Fibroblast [2]; [13]): 18%
Population Healthy Nuclei (%) (Fibroblast [2]; [13]): 76%
Population Hoechst High Intensity Objects (%) (Fibroblast [2]; [13]): 4%
Population Membrane Permeable-Phenotype (%) (Fibroblast [2]; [13]): 3%
Population Mitochondria Different-Phenotype (%) (Fibroblast [2]; [13]): 10%
Population Mitotic Cells (%) (Fibroblast [2]; [13]): 50%
Population Normal (%) (Fibroblast [2]; [13]): 95%
Population Pyknosed Nuclei (%) (Fibroblast [2]; [13]): 5%
Population Tubulin-Different-Phenotype (%) (Fibroblast [2]; [13]): 18%
Total Cell Count (Fibroblast [2]; [13]): 81
Population Apoptotic (%) (Fibroblast [2]; [14]): 72%
Population Fragmented Nuclei (%) (Fibroblast [2]; [14]): 86%
Population Healthy Nuclei (%) (Fibroblast [2]; [14]): 7%
Population Hoechst High Intensity Objects (%) (Fibroblast [2]; [14]): 78%
Population Membrane Permeable-Phenotype (%) (Fibroblast [2]; [14]): 33%
Population Mitochondria Different-Phenotype (%) (Fibroblast [2]; [14]): 0%
Population Mitotic Cells (%) (Fibroblast [2]; [14]): 27%
Population Normal (%) (Fibroblast [2]; [14]): 21%
Population Pyknosed Nuclei (%) (Fibroblast [2]; [14]): 5%
Population Tubulin-Different-Phenotype (%) (Fibroblast [2]; [14]): 20%
Total Cell Count (Fibroblast [2]; [14]): 921
Population Apoptotic (%) (Fibroblast [2]; [15]): 100%
Population Fragmented Nuclei (%) (Fibroblast [2]; [15]): 49%
Population Healthy Nuclei (%) (Fibroblast [2]; [15]): 47%
Population Hoechst High Intensity Objects (%) (Fibroblast [2]; [15]): 66%
Population Membrane Permeable-Phenotype (%) (Fibroblast [2]; [15]): 3%
Population Mitochondria Different-Phenotype (%) (Fibroblast [2]; [15]): 3%
Population Mitotic Cells (%) (Fibroblast [2]; [15]): 0%
Population Normal (%) (Fibroblast [2]; [15]): 33%
Population Pyknosed Nuclei (%) (Fibroblast [2]; [15]): 2%
Population Tubulin-Different-Phenotype (%) (Fibroblast [2]; [15]): 26%
Total Cell Count (Fibroblast [2]; [15]): 352
Population Apoptotic (%) (Fibroblast [2]; [16]): 57%
Population Fragmented Nuclei (%) (Fibroblast [2]; [16]): 47%
Population Healthy Nuclei (%) (Fibroblast [2]; [16]): 45%
Population Hoechst High Intensity Objects (%) (Fibroblast [2]; [16]): 45%
Population Membrane Permeable-Phenotype (%) (Fibroblast [2]; [16]): 29%
Population Mitochondria Different-Phenotype (%) (Fibroblast [2]; [16]): 0%
Population Mitotic Cells (%) (Fibroblast [2]; [16]): 42%
Population Normal (%) (Fibroblast [2]; [16]): 54%
Population Pyknosed Nuclei (%) (Fibroblast [2]; [16]): 6%
Population Tubulin-Different-Phenotype (%) (Fibroblast [2]; [16]): 29%
Total Cell Count (Fibroblast [2]; [16]): 202
Population Apoptotic (%) (Fibroblast [2]; [17]): 0%
Population Fragmented Nuclei (%) (Fibroblast [2]; [17]): 57%
Population Healthy Nuclei (%) (Fibroblast [2]; [17]): 42%
Population Hoechst High Intensity Objects (%) (Fibroblast [2]; [17]): 35%
Population Membrane Permeable-Phenotype (%) (Fibroblast [2]; [17]): 14%
Population Mitochondria Different-Phenotype (%) (Fibroblast [2]; [17]): 5%
Population Mitotic Cells (%) (Fibroblast [2]; [17]): 100%
Population Normal (%) (Fibroblast [2]; [17]): 64%
Population Pyknosed Nuclei (%) (Fibroblast [2]; [17]): 0%
Population Tubulin-Different-Phenotype (%) (Fibroblast [2]; [17]): 25%
Total Cell Count (Fibroblast [2]; [17]): 198
Population Apoptotic (%) (Fibroblast [2]; [18]): 60%
Population Fragmented Nuclei (%) (Fibroblast [2]; [18]): 90%
Population Healthy Nuclei (%) (Fibroblast [2]; [18]): 6%
Population Hoechst High Intensity Objects (%) (Fibroblast [2]; [18]): 77%
Population Membrane Permeable-Phenotype (%) (Fibroblast [2]; [18]): 25%
Population Mitochondria Different-Phenotype (%) (Fibroblast [2]; [18]): 0%
Population Mitotic Cells (%) (Fibroblast [2]; [18]): 40%
Population Normal (%) (Fibroblast [2]; [18]): 22%
Population Pyknosed Nuclei (%) (Fibroblast [2]; [18]): 2%
Population Tubulin-Different-Phenotype (%) (Fibroblast [2]; [18]): 18%
Total Cell Count (Fibroblast [2]; [18]): 1050
Population Apoptotic (%) (Fibroblast [2]; [19]): 0%
Population Fragmented Nuclei (%) (Fibroblast [2]; [19]): 93%
Population Hoechst High Intensity Objects (%) (Fibroblast [2]; [19]): 84%
Population Membrane Permeable-Phenotype (%) (Fibroblast [2]; [19]): 20%
Population Mitochondria Different-Phenotype (%) (Fibroblast [2]; [19]): 10%
Population Mitotic Cells (%) (Fibroblast [2]; [19]): 0%
Population Normal (%) (Fibroblast [2]; [19]): 15%
Population Pyknosed Nuclei (%) (Fibroblast [2]; [19]): 0%
Population Tubulin-Different-Phenotype (%) (Fibroblast [2]; [19]): 10%
Total Cell Count (Fibroblast [2]; [19]): 961
